{
  "source": "ChEMBL document CHEMBL1141134",
  "about": "“Scaffold hopping with molecular field points: identification of a cholecystokinin-2 (CCK2) receptor pharmacophore and its use in the design of a prototypical series of pyrrole- and imidazole-based CCK2 antagonists” (J Med Chem, 2005)",
  "key": {"[1]": {"test": "Log D value was measured in octanol/buffer (pH 7.5)", "assay_type": "physicochemical", "method_in_brief": "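Partition between octanol and buffer at pH 7.5.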"}, "[2]": {"molecular_target": "T1, Cholecystokinin receptor type A (Cavia porcellus, UniProt Q63931)", "T1 sequence (Q63931 whole entry)": "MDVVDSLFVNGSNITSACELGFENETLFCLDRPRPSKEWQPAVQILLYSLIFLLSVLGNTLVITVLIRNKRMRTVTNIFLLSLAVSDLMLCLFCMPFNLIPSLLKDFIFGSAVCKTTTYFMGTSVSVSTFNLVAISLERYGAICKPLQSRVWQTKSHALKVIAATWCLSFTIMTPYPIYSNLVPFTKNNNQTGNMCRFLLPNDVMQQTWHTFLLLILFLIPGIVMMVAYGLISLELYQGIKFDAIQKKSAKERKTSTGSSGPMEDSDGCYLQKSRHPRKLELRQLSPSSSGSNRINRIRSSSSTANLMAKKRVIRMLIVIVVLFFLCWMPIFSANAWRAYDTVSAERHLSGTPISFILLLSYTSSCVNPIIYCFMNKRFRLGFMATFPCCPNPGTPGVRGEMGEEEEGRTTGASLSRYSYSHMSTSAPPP", "test": "Inhibition of 20 pM [125I]BH-CCK-8S binding to guinea pig pancreas membrane Cholecystokinin 1 receptor", "method_in_brief": "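Competition binding in guinea pig pancreas cell homogenates against 20 pM [125I]BH-CCK-8S; pKi ± SEM derived from at least three separate experiments.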"}, "[3]": {"test": "Percent material excreted unchanged was detected in the bile by i.v. administration (10 uM/Kg) to anesthetized rat", "assay_type": "ADME", "conditions": "iv, read-out: Activity", "method_in_brief": "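Anesthetized rats dosed iv bolus at 10 μmol/kg; bile duct cannulated, bile collected in 15 min intervals over 150 min total; unchanged compound measured by HPLC, reported as percent excreted.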"}, "[4]": {"molecular_target": "T2, Gastrin/cholecystokinin type B receptor (Mus musculus, UniProt P56481)", "T2 sequence (P56481 whole entry)": "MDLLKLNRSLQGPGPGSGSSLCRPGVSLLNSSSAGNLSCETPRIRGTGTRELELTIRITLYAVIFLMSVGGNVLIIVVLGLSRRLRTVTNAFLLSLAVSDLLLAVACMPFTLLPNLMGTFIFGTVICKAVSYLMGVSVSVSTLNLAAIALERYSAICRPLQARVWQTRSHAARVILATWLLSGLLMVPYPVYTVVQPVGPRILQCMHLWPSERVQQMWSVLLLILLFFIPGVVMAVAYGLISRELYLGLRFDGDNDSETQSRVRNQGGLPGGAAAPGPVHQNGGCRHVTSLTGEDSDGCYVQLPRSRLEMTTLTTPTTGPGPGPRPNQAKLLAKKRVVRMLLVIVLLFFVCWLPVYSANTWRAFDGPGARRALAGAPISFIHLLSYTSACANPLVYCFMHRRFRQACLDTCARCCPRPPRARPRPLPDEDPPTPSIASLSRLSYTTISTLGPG", "test": "Inhibition of 20 pM [125I]BH-CCK-8S binding to mouse cortical membrane Cholecystokinin 2 receptor", "method_in_brief": "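Competition binding in mouse cortical membrane homogenates against 20 pM [125I]BH-CCK-8S tracer; pKi ± SEM from at least three separate experiments.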"}, "[5]": {"molecular_target": "T3, Gastrin/cholecystokinin type B receptor (Mus musculus) (UniProt P56481)", "T3 sequence (whole entry)": "T2 sequence (P56481 whole entry)", "test": "Loss of Cholecystokinin 2 receptor activity relative to parent compound", "assay_type": "functional"}, "[6]": {"test": "Percent material excreted unchanged was detected in the bile by i.v. administration (1 or 10 uM/Kg) to anesthetized rat", "assay_type": "ADME", "conditions": "iv, read-out: Activity", "method_in_brief": "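Anesthetized rats, iv bolus at 1 or 10 μmol/kg; bile duct cannulated, bile collected in 15 min intervals over 150 min total; unchanged compound in bile quantified by HPLC, expressed as percent of dose. Compounds given as bis(N-methyl-D-glucamine) salts.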"}},
  "data": [
    {"smiles": "CNC[C@H](O)[C@@H](O)[C@H](O)[C@H](O)CO.O=C(Nc1cc(CO)cc(CO)c1)c1[nH]c(-c2ccc3ccccc3c2)nc1CC1CCCCCC1", "values": [
      {"measurement": "logD", "setting": "[1]", "result": "> 4"},
      {"measurement": "Ki", "setting": "[2]", "result": 3.16, "unit": "µM"},
      {"measurement": "dose excreted", "setting": "[3]", "result": 1, "unit": "%"},
      {"measurement": "Ki", "setting": "[4]", "result": 3.98, "unit": "µM"}
    ]},
    {"smiles": "CNC[C@H](O)[C@@H](O)[C@H](O)[C@H](O)CO.O=C(O)c1cccc(NC(=O)c2[nH]c(-c3ccc4ccccc4c3)nc2CC2CCCCCC2)c1", "values": [
      {"measurement": "logD", "setting": "[1]", "result": 2.8},
      {"measurement": "dose excreted", "setting": "[3]", "result": 5, "unit": "%"},
      {"measurement": "Ki", "setting": "[4]", "result": 0.794, "unit": "µM"}
    ]},
    {"smiles": "O=C(O)c1cc(NC(=O)c2cc(-c3ccccc3)[nH]c2CC23CC4CC(CC(C4)C2)C3)cc(C(=O)O)c1", "values": [
      {"measurement": "Ki", "setting": "[2]", "result": 7.94, "unit": "µM"},
      {"measurement": "Ki", "setting": "[4]", "result": 0.126, "unit": "µM"}
    ]},
    {"smiles": "CNC[C@H](O)[C@@H](O)[C@H](O)[C@H](O)CO.O=C(O)c1cc(NC(=O)c2cc(-c3ccc4ccccc4c3)[nH]c2CC2CCCCCC2)cc(C(=O)O)c1", "values": [
      {"measurement": "logD", "setting": "[1]", "result": 1.4},
      {"measurement": "Ki", "setting": "[2]", "result": 2.51, "unit": "µM"},
      {"measurement": "dose excreted", "setting": "[3]", "result": 59, "unit": "%"},
      {"measurement": "Ki", "setting": "[4]", "result": 0.2, "unit": "µM"}
    ]},
    {"smiles": "O=C(O)CCNC(=O)c1cc(-c2ccccc2)[nH]c1CC12CC3CC(CC(C3)C1)C2", "values": [
      {"measurement": "Ki", "setting": "[2]", "result": 10, "unit": "µM"},
      {"measurement": "Ki", "setting": "[4]", "result": 3.16, "unit": "µM"}
    ]},
    {"smiles": "O=C(O)c1cc(NC(=O)c2cc(-c3ccccc3)[nH]c2CC2CCCCCC2)cc(C(=O)O)c1", "values": [
      {"measurement": "Ki", "setting": "[2]", "result": 7.94, "unit": "µM"},
      {"measurement": "Ki", "setting": "[4]", "result": 0.251, "unit": "µM"}
    ]},
    {"smiles": "O=C(O)c1cc(NC(=O)c2[nH]c(-c3ccccc3)nc2CC23CC4CC(CC(C4)C2)C3)cc(C(=O)O)c1", "values": [
      {"measurement": "Ki", "setting": "[2]", "result": 3.16, "unit": "µM"},
      {"measurement": "Ki", "setting": "[4]", "result": 0.158, "unit": "µM"}
    ]},
    {"smiles": "O=C(O)c1cc(NC(=O)[C@H](Cc2ccccc2)NC(=O)c2cc3cc[nH]c3cc2C(=O)NCC23CC4CC(CC(C4)C2)C3)cc(C(=O)O)c1", "values": [
      {"measurement": "Ki", "setting": "[2]", "result": 3.98, "unit": "µM"},
      {"measurement": "Ki", "setting": "[4]", "result": 0.001, "unit": "µM"}
    ]},
    {"smiles": "O=C(O)c1cc(NC(=O)[C@H](Cc2ccccc2)NC(=O)c2ccccc2C(=O)NCC23CC4CC(CC(C4)C2)C3)cc(C(=O)O)c1", "values": [
      {"measurement": "Ki", "setting": "[4]", "result": 0.0316, "unit": "µM"}
    ]},
    {"smiles": "O=C(O)c1cc(NC(=O)c2[nH]c(-c3ccc4[nH]ccc4c3)nc2CC2CCCCCC2)cc(C(=O)O)c1", "values": [
      {"measurement": "Ki", "setting": "[2]", "result": 5.01, "unit": "µM"},
      {"measurement": "Ki", "setting": "[4]", "result": 1, "unit": "µM"}
    ]},
    {"smiles": "CN(C(=O)c1cc2[nH]cnc2cc1C(=O)NCC12CC3CC(CC(C3)C1)C2)[C@@H](Cc1ccccc1)C(=O)Nc1cc(C(=O)O)cc(C(=O)O)c1", "values": [
      {"measurement": "Activity", "setting": "[5]", "result": 0.7},
      {"measurement": "Ki", "setting": "[4]", "result": 0.0251, "unit": "µM"}
    ]},
    {"smiles": "CNC[C@H](O)[C@@H](O)[C@H](O)[C@H](O)CO.O=C(O)c1cc(NC(=O)[C@H](Cc2ccccc2)NC(=O)c2cc3[nH]cnc3cc2C(=O)NCC23CC4CC(CC(C4)C2)C3)cc(C(=O)O)c1", "values": [
      {"measurement": "logD", "setting": "[1]", "result": -2.3},
      {"measurement": "dose excreted", "setting": "[6]", "result": 45, "unit": "%"},
      {"measurement": "Ki", "setting": "[2]", "result": 1.58, "unit": "µM"},
      {"measurement": "Ki", "setting": "[4]", "result": 0.00501, "unit": "µM"}
    ]},
    {"smiles": "CN(C(=O)[C@H](Cc1ccccc1)NC(=O)c1cc2[nH]cnc2cc1C(=O)NCC12CC3CC(CC(C3)C1)C2)c1cc(C(=O)O)cc(C(=O)O)c1", "values": [
      {"measurement": "Activity", "setting": "[5]", "result": 2},
      {"measurement": "Ki", "setting": "[2]", "result": 3.98, "unit": "µM"}
    ]},
    {"smiles": "CNC[C@H](O)[C@@H](O)[C@H](O)[C@H](O)CO.O=C(O)c1cc(NC(=O)c2[nH]c(-c3ccc4ccccc4c3)nc2CC2CCCCCC2)cc(C(=O)O)c1", "values": [
      {"measurement": "logD", "setting": "[1]", "result": 0.7},
      {"measurement": "Ki", "setting": "[2]", "result": 3.16, "unit": "µM"},
      {"measurement": "dose excreted", "setting": "[3]", "result": 53, "unit": "%"}
    ]},
    {"smiles": "O=C(O)c1cc(NC(=O)c2[nH]c(-c3ccccc3)nc2CC2CCCCCC2)cc(C(=O)O)c1", "values": [
      {"measurement": "Ki", "setting": "[2]", "result": 7.94, "unit": "µM"}
    ]},
    {"smiles": "O=C(O)c1cc(NC(=O)c2[nH]c(-c3ccccc3)nc2CCC23CC4CC(CC(C4)C2)C3)cc(C(=O)O)c1", "values": [
      {"measurement": "Ki", "setting": "[2]", "result": 6.31, "unit": "µM"},
      {"measurement": "Ki", "setting": "[4]", "result": 0.631, "unit": "µM"}
    ]},
    {"smiles": "CNC[C@H](O)[C@@H](O)[C@H](O)[C@H](O)CO.O=C(O)c1cccc(NC(=O)c2cc(-c3ccc4ccccc4c3)[nH]c2CC2CCCCCC2)c1", "values": [
      {"measurement": "logD", "setting": "[1]", "result": 2.9},
      {"measurement": "Ki", "setting": "[2]", "result": 3.98, "unit": "µM"},
      {"measurement": "dose excreted", "setting": "[3]", "result": 6, "unit": "%"},
      {"measurement": "Ki", "setting": "[4]", "result": 1.26, "unit": "µM"}
    ]},
    {"smiles": "CNC[C@H](O)[C@@H](O)[C@H](O)[C@H](O)CO.O=C(O)c1cccc(NC(=O)[C@H](Cc2ccccc2)NC(=O)c2cc3[nH]cnc3cc2C(=O)NCC23CC4CC(CC(C4)C2)C3)c1", "values": [
      {"measurement": "logD", "setting": "[1]", "result": 1.1},
      {"measurement": "dose excreted", "setting": "[6]", "result": 39, "unit": "%"},
      {"measurement": "Ki", "setting": "[2]", "result": 5.01, "unit": "µM"},
      {"measurement": "Ki", "setting": "[4]", "result": 0.398, "unit": "µM"}
    ]},
    {"smiles": "CNC[C@H](O)[C@@H](O)[C@H](O)[C@H](O)CO.O=C(NCC12CC3CC(CC(C3)C1)C2)c1cc2nc[nH]c2cc1C(=O)N[C@@H](Cc1ccccc1)C(=O)Nc1cc(CO)cc(CO)c1", "values": [
      {"measurement": "logD", "setting": "[1]", "result": 3.7},
      {"measurement": "dose excreted", "setting": "[6]", "result": 22, "unit": "%"},
      {"measurement": "Ki", "setting": "[2]", "result": 3.98, "unit": "µM"}
    ]},
    {"smiles": "O=C(O)c1cc(NC(=O)c2cc(-c3ccccc3)[nH]c2CCC23CC4CC(CC(C4)C2)C3)cc(C(=O)O)c1", "values": [
      {"measurement": "Ki", "setting": "[2]", "result": 5.01, "unit": "µM"},
      {"measurement": "Ki", "setting": "[4]", "result": 0.2, "unit": "µM"}
    ]},
    {"smiles": "O=C(O)c1cc(NC(=O)[C@H](Cc2ccccc2)NC(=O)C2C3c4ccccc4C(c4ccccc43)C2C(=O)NCC23CC4CC(CC(C4)C2)C3)cc(C(=O)O)c1", "note": "(some centres not stated)", "values": [
      {"measurement": "Ki", "setting": "[2]", "result": 2, "unit": "µM"}
    ]}
  ]
}
